In BindingDB's records for doi:10.1021/jm010816q (Eth Zurich, 2001):
Residues, ends and D or L forms follow the SMILES beside them.

Assays:
[1] = molecular target: Somatostatin receptor type 3 (Homo sapiens, UniProt P32745); test: Binding assay at human somatostatin receptor 3 (hsst3) expressed in CCL-39 cells using LTT-CST-14-(Tyr10) as radioligand.
Method in brief: (§1)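 Chinese hamster lung fibroblast CCL39 cells stably expressing each hsst receptor; crude membrane homogenates in 10 mM HEPES pH 7.5, 0.5% BSA, 5 mM MgCl2, 5 mg/mL bacitracin. Vacuum filtration, bound radioactivity counted. Triplicate curves fitted by nonlinear regression; pKD reported.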

[2] = molecular target: Somatostatin receptor type 5 (Homo sapiens, UniProt P35346); test: Binding assay at human somatostatin receptor 5 (hsst5) expressed in CCL-39 cells using LTT-CST-14-(Tyr10) as radioligand.; method in brief: as §1
[3] = molecular target: Somatostatin receptor type 4 (Homo sapiens, UniProt P31391); test: Binding assay at human somatostatin receptor 4 (hsst4) expressed in CCL-39 cells using LTT-CST-14-(Tyr10) as radioligand.; method in brief: as §1
[4] = molecular target: Somatostatin receptor type 1 (Homo sapiens, UniProt P30872); test: Binding assay at human somatostatin receptor 1 (hsst1) expressed in CCL-39 cells using LTT-CST-14-(Tyr10) as radioligand.; method in brief: as §1
[5] = molecular target: Somatostatin receptor type 2 (Homo sapiens, UniProt P30874); test: Binding assay at human somatostatin receptor 2 (hsst2) expressed in CCL-39 cells using LTT-CST-14-(Tyr10) as radioligand.; method in brief: as §1
Sequence of Somatostatin receptor type 2 (P30874 whole entry): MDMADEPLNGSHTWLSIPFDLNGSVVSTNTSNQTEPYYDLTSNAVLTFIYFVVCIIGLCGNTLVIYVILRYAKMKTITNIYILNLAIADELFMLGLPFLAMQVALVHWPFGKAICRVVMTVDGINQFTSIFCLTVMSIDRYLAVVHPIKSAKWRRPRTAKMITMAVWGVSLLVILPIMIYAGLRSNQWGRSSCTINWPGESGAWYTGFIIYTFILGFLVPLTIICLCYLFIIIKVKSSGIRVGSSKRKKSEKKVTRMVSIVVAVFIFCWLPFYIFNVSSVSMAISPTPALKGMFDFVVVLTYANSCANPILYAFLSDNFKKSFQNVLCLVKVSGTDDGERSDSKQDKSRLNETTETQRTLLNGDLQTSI

Sequence of Somatostatin receptor type 1 (P30872 whole entry): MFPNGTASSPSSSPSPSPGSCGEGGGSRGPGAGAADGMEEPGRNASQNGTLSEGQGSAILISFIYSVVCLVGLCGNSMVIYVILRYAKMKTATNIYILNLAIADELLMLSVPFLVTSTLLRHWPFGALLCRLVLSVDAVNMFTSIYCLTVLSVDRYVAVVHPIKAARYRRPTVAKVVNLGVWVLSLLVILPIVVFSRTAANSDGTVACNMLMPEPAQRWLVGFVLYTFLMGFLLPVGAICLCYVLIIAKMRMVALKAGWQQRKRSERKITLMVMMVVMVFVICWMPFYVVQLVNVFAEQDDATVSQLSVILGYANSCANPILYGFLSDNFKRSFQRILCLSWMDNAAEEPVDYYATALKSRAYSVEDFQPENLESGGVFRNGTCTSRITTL
Sequence of Somatostatin receptor type 3 (P32745 whole entry): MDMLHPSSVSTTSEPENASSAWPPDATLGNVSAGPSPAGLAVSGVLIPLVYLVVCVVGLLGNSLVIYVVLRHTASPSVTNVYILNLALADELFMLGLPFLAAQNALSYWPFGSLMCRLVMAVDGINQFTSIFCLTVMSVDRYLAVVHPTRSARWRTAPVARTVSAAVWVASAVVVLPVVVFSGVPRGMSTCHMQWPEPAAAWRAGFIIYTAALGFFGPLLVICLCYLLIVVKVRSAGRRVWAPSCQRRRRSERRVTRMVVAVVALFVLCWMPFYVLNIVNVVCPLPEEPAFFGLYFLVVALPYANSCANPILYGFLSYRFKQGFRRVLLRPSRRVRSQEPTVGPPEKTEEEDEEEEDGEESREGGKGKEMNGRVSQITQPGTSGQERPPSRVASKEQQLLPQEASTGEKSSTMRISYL
Sequence of Somatostatin receptor type 5 (P35346 whole entry): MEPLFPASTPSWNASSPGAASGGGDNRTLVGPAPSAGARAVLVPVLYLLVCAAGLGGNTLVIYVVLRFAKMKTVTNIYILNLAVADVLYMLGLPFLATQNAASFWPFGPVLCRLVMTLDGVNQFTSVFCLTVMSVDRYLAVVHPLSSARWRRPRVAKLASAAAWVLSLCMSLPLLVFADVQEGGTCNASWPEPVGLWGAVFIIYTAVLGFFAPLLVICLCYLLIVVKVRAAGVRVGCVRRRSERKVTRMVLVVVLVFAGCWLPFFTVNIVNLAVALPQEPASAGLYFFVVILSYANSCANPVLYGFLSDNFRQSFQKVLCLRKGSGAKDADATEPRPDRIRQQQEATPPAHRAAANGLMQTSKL
Sequence of Somatostatin receptor type 4 (P31391 whole entry): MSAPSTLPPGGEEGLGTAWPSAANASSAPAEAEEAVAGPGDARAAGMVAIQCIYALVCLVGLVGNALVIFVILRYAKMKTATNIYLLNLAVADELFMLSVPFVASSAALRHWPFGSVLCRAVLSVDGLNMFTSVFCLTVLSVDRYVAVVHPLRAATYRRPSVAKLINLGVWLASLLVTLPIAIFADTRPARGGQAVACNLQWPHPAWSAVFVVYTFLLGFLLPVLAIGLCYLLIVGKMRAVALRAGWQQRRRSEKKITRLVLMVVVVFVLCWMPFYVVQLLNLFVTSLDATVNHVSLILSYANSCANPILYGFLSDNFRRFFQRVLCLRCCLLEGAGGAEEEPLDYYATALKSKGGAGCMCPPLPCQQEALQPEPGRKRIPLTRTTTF

SMILES	Kd [1] [µM]	Kd [2] [µM]	Kd [3] [µM]	Kd [4] [µM]	Kd [5] [µM]
CC(=O)N[C@H](CC(=O)NC[C@H](CCCCN)C(=O)N[C@H](CC(=O)N[C@H](CC(N)=O)Cc1ccccc1)Cc1c[nH]c2ccccc12)[C@@H](C)O	> 10	> 10	0.083	13.2	> 10
CC(=O)N[C@H](CC(=O)N[C@@H](CCCCN)CC(=O)N[C@H](CC(=O)N[C@H](CC(N)=O)Cc1ccccc1)Cc1c[nH]c2ccccc12)[C@@H](C)O	> 10	> 100	> 100	> 100	> 100
CC(=O)N[C@H](C(=O)N[C@@H](CCCCN)C(=O)N[C@@H](Cc1c[nH]c2ccccc12)C(=O)N[C@@H](Cc1ccccc1)C(N)=O)[C@@H](C)O (Ac-TKWF-NH2)	> 10	> 100	> 10	> 100	> 100
